What was measured:
[1] = biological target: T1, MAP kinase-activated protein kinase 5 (Homo sapiens) (UniProt Q8IW41); assay: Inhibition of MAPKAPK5 at 1 uM
T1 sequence (whole entry): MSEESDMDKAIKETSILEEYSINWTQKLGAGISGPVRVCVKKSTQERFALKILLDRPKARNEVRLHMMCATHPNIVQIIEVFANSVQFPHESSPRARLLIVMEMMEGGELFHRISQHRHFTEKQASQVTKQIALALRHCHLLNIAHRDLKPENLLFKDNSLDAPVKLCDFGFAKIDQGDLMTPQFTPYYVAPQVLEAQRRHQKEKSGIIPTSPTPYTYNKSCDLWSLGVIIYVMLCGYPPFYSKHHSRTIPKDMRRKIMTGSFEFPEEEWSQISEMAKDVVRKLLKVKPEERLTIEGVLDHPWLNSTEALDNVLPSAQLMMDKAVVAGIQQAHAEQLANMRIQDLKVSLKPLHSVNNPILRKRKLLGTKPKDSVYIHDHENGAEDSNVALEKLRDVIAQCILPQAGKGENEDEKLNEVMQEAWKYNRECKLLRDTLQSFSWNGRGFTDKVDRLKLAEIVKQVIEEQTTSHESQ

[2] = biological target: T2, Dual specificity mitogen-activated protein kinase kinase 4 (Homo sapiens) (UniProt P45985); assay: Inhibition of MEK4 at 1 uM
T2 sequence (whole entry): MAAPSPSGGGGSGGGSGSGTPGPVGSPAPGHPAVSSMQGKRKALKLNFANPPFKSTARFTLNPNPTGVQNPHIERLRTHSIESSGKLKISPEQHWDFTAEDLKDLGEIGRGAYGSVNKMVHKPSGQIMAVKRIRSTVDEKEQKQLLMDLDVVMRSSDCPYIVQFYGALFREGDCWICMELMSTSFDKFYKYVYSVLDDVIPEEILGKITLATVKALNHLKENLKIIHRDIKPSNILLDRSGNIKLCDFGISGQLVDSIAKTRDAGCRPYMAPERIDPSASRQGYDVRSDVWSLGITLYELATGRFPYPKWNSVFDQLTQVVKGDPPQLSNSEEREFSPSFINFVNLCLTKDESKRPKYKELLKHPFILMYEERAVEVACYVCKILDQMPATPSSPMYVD

[3] = biological target: Mitogen-activated protein kinase 14 (Homo sapiens) (UniProt Q16539); assay: Inhibition of p38-alpha at 1 uM
[4] = biological target: Serine/threonine-protein kinase PAK 2 (Homo sapiens) (UniProt Q13177); assay: Inhibition of PAK2 at 1 uM
[5] = biological target: T3, Phosphatidylinositol 4,5-bisphosphate 3-kinase catalytic subunit delta isoform (Homo sapiens) (UniProt O00329); assay: Inhibition of PIK3CD at 1 uM
T3 sequence (whole entry): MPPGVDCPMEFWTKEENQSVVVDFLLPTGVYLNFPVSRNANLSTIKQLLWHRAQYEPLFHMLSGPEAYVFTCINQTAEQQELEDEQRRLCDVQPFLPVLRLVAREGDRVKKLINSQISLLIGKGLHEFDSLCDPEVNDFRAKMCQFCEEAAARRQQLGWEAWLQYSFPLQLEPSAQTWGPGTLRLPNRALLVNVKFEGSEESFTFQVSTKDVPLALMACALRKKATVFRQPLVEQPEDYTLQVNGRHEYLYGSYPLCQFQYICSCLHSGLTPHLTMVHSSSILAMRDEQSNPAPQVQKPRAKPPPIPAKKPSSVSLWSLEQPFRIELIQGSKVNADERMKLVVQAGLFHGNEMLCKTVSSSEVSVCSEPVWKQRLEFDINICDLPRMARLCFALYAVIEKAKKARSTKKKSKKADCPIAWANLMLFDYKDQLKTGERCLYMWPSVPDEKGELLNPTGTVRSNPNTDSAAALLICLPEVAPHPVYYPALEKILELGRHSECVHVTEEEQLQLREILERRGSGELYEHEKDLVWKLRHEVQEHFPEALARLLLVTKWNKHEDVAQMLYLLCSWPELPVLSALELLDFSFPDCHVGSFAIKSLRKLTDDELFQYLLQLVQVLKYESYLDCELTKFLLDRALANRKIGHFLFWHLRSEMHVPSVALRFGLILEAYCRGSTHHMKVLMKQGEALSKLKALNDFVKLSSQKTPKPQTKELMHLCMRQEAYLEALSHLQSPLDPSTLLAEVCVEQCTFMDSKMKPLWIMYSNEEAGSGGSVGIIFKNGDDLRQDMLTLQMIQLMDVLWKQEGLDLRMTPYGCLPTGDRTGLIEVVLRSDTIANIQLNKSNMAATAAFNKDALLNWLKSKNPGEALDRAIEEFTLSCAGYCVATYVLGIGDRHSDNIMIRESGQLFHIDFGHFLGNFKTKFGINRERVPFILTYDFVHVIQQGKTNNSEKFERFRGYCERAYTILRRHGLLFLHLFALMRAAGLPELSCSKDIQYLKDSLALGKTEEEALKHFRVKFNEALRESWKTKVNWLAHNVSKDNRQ

[6] = biological target: T4, Myotonin-protein kinase (Homo sapiens) (UniProt Q09013); assay: Inhibition of DMPK at 1 uM
T4 sequence (whole entry): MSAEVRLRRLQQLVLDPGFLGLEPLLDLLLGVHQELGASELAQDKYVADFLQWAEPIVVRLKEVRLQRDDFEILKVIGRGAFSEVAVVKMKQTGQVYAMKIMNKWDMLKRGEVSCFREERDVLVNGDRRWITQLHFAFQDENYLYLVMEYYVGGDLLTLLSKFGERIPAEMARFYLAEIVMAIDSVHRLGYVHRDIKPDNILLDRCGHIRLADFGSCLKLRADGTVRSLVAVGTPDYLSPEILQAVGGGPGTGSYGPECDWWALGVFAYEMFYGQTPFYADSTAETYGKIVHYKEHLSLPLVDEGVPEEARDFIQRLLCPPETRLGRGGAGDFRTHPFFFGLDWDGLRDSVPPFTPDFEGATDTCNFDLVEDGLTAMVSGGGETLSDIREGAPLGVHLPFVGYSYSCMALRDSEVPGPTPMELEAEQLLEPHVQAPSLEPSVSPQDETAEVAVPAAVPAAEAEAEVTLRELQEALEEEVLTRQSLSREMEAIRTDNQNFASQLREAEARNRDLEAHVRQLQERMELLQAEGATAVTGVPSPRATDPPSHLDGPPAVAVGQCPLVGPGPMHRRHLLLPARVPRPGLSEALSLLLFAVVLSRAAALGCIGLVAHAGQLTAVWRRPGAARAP
Summary of the method: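 Single-concentration screen using Ambit Bioscience KINOMEscan technology across a panel of 250–400 kinases. Per-kinase inhibition from this screen was summarized as S(90), the fraction of kinases inhibited by more than 90%.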

Measured: inhibition

Chain of Mitogen-activated protein kinase 14 (Homo sapiens) (Q16539 whole entry): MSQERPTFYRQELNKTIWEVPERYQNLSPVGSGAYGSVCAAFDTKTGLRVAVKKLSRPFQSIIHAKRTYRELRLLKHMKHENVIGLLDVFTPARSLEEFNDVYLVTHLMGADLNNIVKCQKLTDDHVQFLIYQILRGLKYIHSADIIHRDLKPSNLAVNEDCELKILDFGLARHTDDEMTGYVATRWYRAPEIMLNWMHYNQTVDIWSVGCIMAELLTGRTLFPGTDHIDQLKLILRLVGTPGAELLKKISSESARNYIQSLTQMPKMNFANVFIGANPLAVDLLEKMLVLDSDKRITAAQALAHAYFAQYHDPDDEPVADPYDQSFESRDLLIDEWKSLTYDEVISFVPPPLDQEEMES
Chain of Serine/threonine-protein kinase PAK 2 (Homo sapiens) (Q13177 whole entry, canonical isoform): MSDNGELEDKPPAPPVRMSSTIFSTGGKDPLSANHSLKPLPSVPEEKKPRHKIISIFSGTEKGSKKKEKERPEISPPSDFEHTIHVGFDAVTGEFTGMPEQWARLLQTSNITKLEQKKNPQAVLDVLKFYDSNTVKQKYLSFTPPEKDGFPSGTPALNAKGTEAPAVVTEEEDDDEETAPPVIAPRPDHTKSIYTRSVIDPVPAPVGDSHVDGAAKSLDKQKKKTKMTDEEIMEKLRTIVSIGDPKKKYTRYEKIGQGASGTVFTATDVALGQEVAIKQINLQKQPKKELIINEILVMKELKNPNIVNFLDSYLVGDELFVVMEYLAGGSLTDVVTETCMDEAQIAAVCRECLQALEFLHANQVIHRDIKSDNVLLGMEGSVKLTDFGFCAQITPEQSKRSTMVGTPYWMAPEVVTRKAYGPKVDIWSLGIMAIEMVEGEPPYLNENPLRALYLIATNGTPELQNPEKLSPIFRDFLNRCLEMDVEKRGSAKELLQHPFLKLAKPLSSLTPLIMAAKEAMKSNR

CN1CCN(c2ccc(-c3cnc4c(c3)N(Cc3cc(F)ccc3F)CCN4)cn2)CC1
< 50%: all assays above

O=C(c1ccc(-c2cnc3c(c2)N(Cc2cc(Cl)ccc2C(F)(F)F)CCN3)cc1)N1CCC(N2CCCC2)CC1
< 50%: [3] | [4] | [6]

O=C(c1ccc(-c2cnc3c(c2)N(Cc2cc(Cl)ccc2C(F)(F)F)CCN3)cc1)N1CCCCC1
< 50%: [3] | [4] | [6]

CN1CCN(c2ccc(-c3cnc4c(c3)N(Cc3c(F)ccc(F)c3Cl)CCN4)cn2)CC1
< 50%: all assays above

COC1CCN(C(=O)c2ccc(-c3cnc4c(c3)N(Cc3cc(Cl)ccc3C(F)(F)F)CCN4)cc2)CC1
< 50%: [3] | [4] | [6]

O=C(O)c1ccc(-c2cnc3c(c2)N(Cc2cc(Cl)ccc2C(F)(F)F)CCN3)cc1
< 50%: [3] | [4] | [6]

CC(=O)N1CCN(c2cc(-c3cnc4c(c3)N(Cc3cc(Cl)ccc3C(F)(F)F)CCN4)ccn2)CC1
< 50%: all assays above

FC(F)(F)c1ccc(Cl)cc1CN1CCNc2ncc(-c3ccnc(N4CCNCC4)c3)cc21
< 50%: all assays above

CN1CCN(c2ccc(-c3cnc4c(c3)N(Cc3cc(Cl)ccc3C(F)(F)F)CCN4)cn2)CC1
< 50%: all assays above

CN1CCN(c2ccc(-c3cnc4c(c3)N(Cc3cc(Cl)ccc3Cl)CCN4)cn2)CC1
< 50%: all assays above

— ChEMBL document CHEMBL1165965, “Synthesis and structure-activity relationships of 1,2,3,4-tetrahydropyrido[2,3-b]pyrazines as potent and selective inhibitors of the anaplastic lymphoma kinase” (Bioorg Med Chem, 2010)
